Assay results reported in ChEMBL document CHEMBL1914407, “New dammarane-type glucosides as potential activators of AMP-activated protein kinase (AMPK) from Gynostemma pentaphyllum” (Bioorg Med Chem, 2011).
Calls of active or inactive are those of the source.

Legend:
L6 [1] = assay: Increase in AMPK alpha-mediated GLUT4 translocation into plasma membrane in rat L6 cells assessed as [3H]2-deoxy-glucose uptake after 2 hrs by scintillation counting relative to control; format: cell-based
Summary of the method: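 2-Deoxy-[3H]D-glucose added for 10 min, then three ice-cold 0.9% NaCl washes. Cytochalasin B (10 µM) blank subtracted. Cells collected in 0.05 N NaOH and counted by scintillation. Expressed as pmol 2-DG/min/mg protein or fold over control. Mean ± S.D. of three experiments.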

L6 [2] = assay: Induction of AMPK-alpha phosphorylation at thr172 in rat L6 cells at 12 uM by Western blot analysis in presence of 10 uM of AMPK inhibitor; format: cell-based
Summary of the method: (§1)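 L6 myotubes pretreated 10 min with the AMPK inhibitor compound C (10 µM), then exposed to compound for 2 h (DMSO vehicle). Lysates immunoblotted for phospho-AMPKα1/2 (Thr172) and total AMPK.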

L6 [3] = assay: Induction of AMPK alpha-mediated ACC phosphorylation at ser79 in rat L6 cells after 2 hrs by Western blot analysis; format: cell-based
Summary of the method: (§2)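 Differentiated L6 myotubes treated 2 h with a range of compound concentrations (DMSO vehicle), then lysed in pH 8.0 Tris buffer containing NP-40, EDTA, DTT, PMSF, orthovanadate, NaF and protease inhibitors. Immunoblotted for phospho-AMPKα1/2 (Thr172), total AMPK, phospho-ACC (Ser79) and total ACC.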

L6 [4] = assay: Increase in beta-oxidation in rat L6 cells assessed as tritiated water production at 12 uM by scintillation counter method; format: functional, cell-based
Summary of the method: (§3)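 Fatty acid β-oxidation measured in differentiated L6 myotubes treated with compound, using DMSO as vehicle control. 3H2O formed was quantified in a scintillation counter.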

L6 [5] = assay: Induction of AMPK-alpha phosphorylation at thr172 in rat L6 cells after 2 hrs by Western blot analysis; format: cell-based; summary of the method: as §2
L6 [6] = assay: Increase in beta-oxidation in rat L6 cells assessed as tritiated water production at 150 uM by scintillation counting; format: functional, cell-based; summary of the method: as §3
L6 [7] = assay: Induction of AMPK-alpha phosphorylation at thr172 in rat L6 cells at 150 uM by Western blot analysis in presence of 10 uM of AMPK inhibitor; format: cell-based; summary of the method: as §1

Measured: Activity

C=C(CCC=C(C)C)[C@H]1CC[C@]2(C)[C@@H]1[C@H](O)C[C@@H]1[C@@]3(C)C[C@@H](O)[C@H](O[C@@H]4O[C@H](CO)[C@@H](O)[C@H](O)[C@H]4O[C@@H]4O[C@H](CO)[C@@H](O)[C@H](O)[C@H]4O)C(C)(C)[C@@H]3CC[C@]12C
active: L6 [1] Dose-dependent effect | L6 [2] | L6 [3] Dose-dependent effect | L6 [4] | L6 [5] Dose-dependent effect

CC(C)=CC/C=C(\C)[C@H]1CC[C@]2(C)[C@@H]1[C@H](O)C[C@@H]1[C@@]3(C)C[C@@H](O)[C@H](O[C@@H]4O[C@H](CO)[C@@H](O)[C@H](O)[C@H]4O[C@@H]4O[C@H](CO)[C@@H](O)[C@H](O)[C@H]4O)C(C)(C)[C@@H]3CC[C@]12C
active: L6 [6] | L6 [7] | L6 [1] Dose-dependent effect | L6 [3] Dose-dependent effect | L6 [5] Dose-dependent effect
